Assay results as given in ChEMBL document CHEMBL4699545, “Non-cytotoxic 1,2,3-triazole tethered fused heterocyclic ring derivatives display Tax protein inhibition and impair HTLV-1 infected cells” (Bioorg Med Chem, 2020).
Calls of active or inactive are those of the source. The calls are words filed in the database; no cut-off is given here.

How the values were obtained:
MT2 [1] = test: Induction of apoptosis in human MT2 cells infected with HTLV-1 at 50 uM measured after 72 hrs by annexinV-Cy5/propidium iodide staining based FACSCalibur flow cytometry (reference value: 18.7 +/- 5.33 %); format: functional
Method in brief: (§1)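 MT-2 cells (3 × 10⁵/well) were treated for 72 h at 37 °C, 5% CO₂, then stained with annexin-V Cy5/PI per kit. Within an FSC/SSC live-cell gate, total annexin-V⁺ cells (early PI⁻ plus late PI⁺) were counted by flow cytometry. 0.5% DMSO served as negative control and etoposide 20 µM as positive. Triplicate, mean ± SD, ANOVA/Tukey.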

MT2 [2] = test: Cell cycle arrest in human MT2 cells infected with HTLV-1 assessed as accumulation at G2/M phase at 50 uM incubated for 72 hrs by RNaseA/propidium iodide staining based FACSCalibur flow cytometry; format: functional
Method in brief: (§2)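 MT-2 cells (3 × 10⁵/well) exposed to compound (300 µM stock, 100 µl added to 500 µl cells) for 72 h at 37 °C, 5% CO₂. Cells were PBS-washed and fixed in ice-cold 70% ethanol overnight at -20 °C, then RNase A treated 30 min at 37 °C and PI stained. 10,000 events were acquired and phase percentages modelled. Triplicate, mean ± SD; one-way ANOVA/Tukey versus 0.5% DMSO.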

MT2 [3] = test: Induction of apoptosis in human MT2 cells infected with HTLV-1 at 50 uM measured after 72 hrs by annexinV-Cy5/propidium iodide staining based FACSCalibur flow cytometry; format: functional, cell-based; method in brief: as §1
Huh-7 = test: Cytotoxicity against human Huh-7 cells assessed as reduction in cell viability by measuring viability index at 50 uM after 72 hrs in presence of resazurin by resazurin reduction method; format: cell-based; conditions: huh-7, 72 h
Method in brief: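 Huh-7 cells (3.6 × 10⁴ cells/mL) were exposed to twofold serial dilutions in PBS, 10 points from 50 µM, for 72 h at 37 °C, 5% CO₂. Resazurin (10 µM) was added for the final 4 h and fluorescence read. Viability = RFU treated / mean RFU of 0.5% DMSO wells.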

MT2 [4] = test: Cytotoxicity against human MT2 cells infected with HTLV-1 assessed as reduction in metabolic activity at 50 uM incubated for 72 hrs in presence of resazurin by resazurin reduction method relative to control; format: functional
Method in brief: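 MT-2 cells incubated with compound at a final 50 µM in 0.5% DMSO for 72 h at 37 °C, 5% CO₂. Resazurin (10 µM) was added for the final 4 h and fluorescence read at 590 nm; medium-only wells gave background. RFU normalized between 0.5% DMSO (0) and 20 µM etoposide (100) controls. Three independent days.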

MT2 [5] = test: Cell cycle arrest in human MT2 cells infected with HTLV-1 assessed as accumulation at S phase at 50 uM incubated for 72 hrs by RNaseA/propidium iodide staining based FACSCalibur flow cytometry; format: functional; method in brief: as §2
MT2 [6] = test: Induction of apoptosis in human MT2 cells infected with HTLV-1 assessed as activation of caspase-3/7 at 50 uM measured after 72 hrs by CellEvent caspase 3/7 green detection reagent based assay; format: functional, cell-based
Method in brief: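 MT-2 cells (3 × 10⁵/well) were exposed to compound (300 µM stock, 100 µl into 500 µl) for 72 h at 37 °C, 5% CO₂. CellEvent caspase-3/7 green reagent was added for 45 min at room temperature in the dark. 10,000 events were acquired, and the percentage of active caspase-3/7⁺ cells was taken within an FSC/SSC live-cell gate. Triplicate, mean ± SD, ANOVA/Tukey versus 0.5% DMSO.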

MT2 [7] = test: Cell cycle arrest in human MT2 cells infected with HTLV-1 assessed as accumulation at G0/G1 phase at 50 uM incubated for 72 hrs by RNaseA/propidium iodide staining based FACSCalibur flow cytometry; format: functional; method in brief: as §2
[8] = Effect on HTLV-1 Tax expression in lentiviral pLVX-TET3G transduced human Jurkat LTR-GFP inducible Tax assessed as doxycyclin-treated GFP negative PI positive dead cells at 50 uM after 72 hrs by flow cytometry (reference value: 16.82 +/- 3.37 %)
MT2 [9] = test: Cytotoxicity against human MT2 cells infected with HTLV-1 assessed as reduction in metabolic activity at 20 uM incubated for 72 hrs in presence of resazurin by resazurin reduction method; format: functional, cell-based
Method in brief: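 Reference etoposide at 20 µM (final, 0.5% DMSO) served as the positive control in the MT-2 resazurin screen. Cells were incubated 72 h, with 10 µM resazurin added for the last 4 h, and fluorescence read at 590 nm. Three independent days.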

MT2 [10] = test: Cell cycle arrest in human MT2 cells infected with HTLV-1 assessed as accumulation at G2/M phase at 20 uM incubated for 72 hrs by RNaseA/propidium iodide staining based FACSCalibur flow cytometry; format: functional
Method in brief: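 Etoposide 20 µM used as reference in MT-2 cell cycle assay: 3 × 10⁵ cells/well, 72 h at 37 °C. Ethanol fixation (70%, overnight -20 °C), RNase A 30 min at 37 °C, then PI staining. 10,000 events acquired by flow cytometry and G0/G1, S and G2/M fractions modelled. Triplicate, mean ± SD.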

For Cc1cc(=O)oc2cc(OCc3cn(CC4CCN(Cc5ccccc5)CC4)nn3)ccc12, the Activity (MT2 [1]) was 39.96%, the Activity (MT2 [2]) was “inactive” and the Activity (MT2 [3]) was “Active”. For the same compound, the Growth_index (Huh-7) was 0.61, the inhibition at 50 µM (MT2 [4]) was at least 70% and the Activity (MT2 [5]) was “inactive”. For the same compound, the Activity (MT2 [6]) was “Active” and the Activity (MT2 [7]) was “inactive”.

For O=C1c2ccccc2C(=O)N1Cc1cn(CCNc2ccnc3cc(Cl)ccc23)nn1, the Growth_index (Huh-7) was 0.85, the inhibition at 50 µM (MT2 [4]) was at least 70% and the Activity (MT2 [5]) was “Active”.

In the case of c1ccc(CN2CCC(Cn3cc(CNc4ncnc5ccccc45)nn3)CC2)cc1, the Activity (MT2 [2]) is reported as “inactive”, the inhibition at 50 µM (MT2 [4]) is reported as at least 70% and the Activity (MT2 [5]) is reported as “inactive”. The Activity (MT2 [7]) was “inactive”.

For Clc1ccc2c(NCCn3cc(CNc4ncnc5ccccc45)nn3)ccnc2c1, the Activity (MT2 [2]) was “inactive”, the Activity (MT2 [3]) was “Active” and the Growth_index (Huh-7) was 0. For the same compound, the “GFP-PI+ dead cells %” value [8] was 44.88%, the inhibition at 50 µM (MT2 [4]) was at least 70% and the Activity (MT2 [5]) was “inactive”. For the same compound, the Activity (MT2 [6]) was “Active” and the Activity (MT2 [7]) was “inactive”.

For COc1cc2ncnc(NCc3cn(CCNc4ccnc5cc(Cl)ccc45)nn3)c2cc1OC, the Activity (MT2 [2]) was “inactive”, the Activity (MT2 [3]) was “Active” and the Growth_index (Huh-7) was 0. The “GFP-PI+ dead cells %” value [8] was 90.98%, the inhibition at 50 µM (MT2 [4]) was at least 70% and the Activity (MT2 [5]) was “inactive”. The Activity (MT2 [6]) was “Active” and the Activity (MT2 [7]) was “inactive”.

For O=C(Cn1cc(CNc2ncnc3ccccc23)nn1)N1CCN(Cc2ccccc2)CC1, the Activity (MT2 [2]) was “inactive”, the inhibition at 50 µM (MT2 [4]) was at least 70% and the Activity (MT2 [5]) was “inactive”. The Activity (MT2 [7]) was “inactive”.

For COc1cc([C@@H]2c3cc4c(cc3[C@@H](O[C@@H]3O[C@@H]5CO[C@@H](C)O[C@H]5[C@H](O)[C@H]3O)[C@H]3COC(=O)[C@H]23)OCO4)cc(OC)c1O, the inhibition (MT2 [9]) was “Active” and the Activity (MT2 [10]) was “inactive”.

With O=C(Cn1cc(CSc2nc3ccccc3[nH]2)nn1)N1CCN(Cc2ccccc2)CC1 the Activity (MT2 [2]) was “inactive”, the inhibition at 50 µM (MT2 [4]) was at least 70% and the Activity (MT2 [5]) was “inactive”. For the same compound, the Activity (MT2 [7]) was “inactive”.

In the case of COc1cc2ncnc(NCc3cn(CC4CCN(Cc5ccccc5)CC4)nn3)c2cc1OC, the Activity (MT2 [2]) is reported as “inactive”, the Activity (MT2 [3]) is reported as “Active” and the Growth_index (Huh-7) is reported as 0.65. The inhibition at 50 µM (MT2 [4]) was at least 70%, the Activity (MT2 [5]) was “inactive” and the Activity (MT2 [6]) was “Active”. For the same compound, the Activity (MT2 [7]) was “inactive”.
